An excerpt weighted towards active compounds, which were near 3.7% of everything screened.
Kir21 inh: inhibitors of mouse Kir2.1 inward-rectifier potassium channel; Inward rectifier potassium channel 2 (Mus musculus), P35561; HEK293-Kir2.1, FluxOR thallium flux fluorescence; active compounds read low; B-score at 10 µM; hit rate 0.85% among 310,000; AID 1672, 2009;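 active = fluorescence ratio B-score at or below minus 3 SD of library scores, with starting-brightness B-score within 2 SD, cut at about -4.2 in these data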;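 also: channel flux triggered by added potassium and thallium sulfate stimulus; B-score of peak minus minimum fluorescence over baseline after thallium stimulus; more negative B-score means stronger Kir2.1 block with less thallium influx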
KCNK3 inh: human KCNK3 channel inhibitors, primary screen, CHO cells, FluxOR thallium flux, B-score | FluxOR fluorescence; active compounds read low | hit rate 0.84% among 340,000 | B-score at 10 µM | Potassium channel subfamily K member 3 (Homo sapiens), O14649;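 active = B-score under library mean minus 4 SD, starting fluorescence ratio at most library mean plus 5 SD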;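 also: more negative B-score means stronger inhibition of thallium flux through KCNK3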
KCNQ1 block: inhibitors of human KCNQ1 channel, primary screen, cell-based, thallium flux, high-throughput | Potassium voltage-gated channel subfamily KQT member 1 (Homo sapiens), P51787 | CHO-K1 KCNQ1, FluxOR thallium flux fluorescence; active compounds read high | B-score at 10 µM | hit rate 1.3% among 310,000;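 active = compounds whose thallium flux B-score, printed positive for inhibition, exceeds three library SD while starting fluorescence stays within three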;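 also: channel opened by potassium depolarization with thallium stimulus after 20 min compound exposure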
hERG rescue: hERG rescue from dofetilide block, primary screen, cell-based, CHO-hERG, FluxOR thallium flux, dofetilide IC70; dofetilide IC70 present; activation (rescue from dofetilide block), less the hit threshold, % at 10 µM; hit rate 0.51% among 310,000;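 active = activation above the mean of controls blocked by dofetilide plus 5 SD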;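 also: thallium influx through hERG after potassium depolarization seen as dye fluorescence rise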
KCNQ1 act: potentiators or activators of KCNQ1 channel, primary screen, cell-based, thallium flux, high-throughput; Potassium voltage-gated channel subfamily KQT member 1 (Homo sapiens), P51787; CHO-K1 KCNQ1, thallium flux FluxOR fluorescence; active compounds read high; B-score at 10 µM; hit rate 0.35% among 310,000;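 active = fluorescence ratio B-score, a plate-corrected score, at least three library SD, with initial intensity B-score within 5 SD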
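Medium – assay buffer, equal DMSO in all wells · Material – CHO-K1 cell line with stable KCNQ1 potassium channel expression · Signal – kinetic FluxOR thallium fluorescence, 10-s 1-Hz baseline, 110-s post-stimulus read · Compound – single concentration per compound, DMSO matched to controls · Schedule – 37 °C overnight plating, 90-min dark dye load, 20-min compound pretreatment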
KCNK9 block: KCNK9 potassium channel inhibitors, primary screen, HEK293 cells, thallium flux | Potassium channel subfamily K member 9 (Homo sapiens), Q9NPC2 | FluxOR thallium flux fluorescence; active compounds read low | B-score at 10 µM | hit rate 1.2% among 310,000 | AID 488922, 2010;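 active = ratio B-score over 3 SD below the library mean, with starting fluorescence within 5 SD of its mean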;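 also: negative B-score means less thallium flux so channel inhibition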
KCNK9 inh conf: KCNK9 potassium channel inhibitors, confirmation, HEK293 cells, thallium flux, duplicate. inhibition, % at 10 µM. hit rate 43% among 4,900. AID 492992, 2010. FluxOR thallium flux fluorescence. shares compounds with KCNK9 block;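 active = thallium signal inhibited by more than 5 SD of the compound-free buffer control wells, on both duplicate plates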;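 also: 0% = assay buffer control wells without compound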
Kir21 sel: mouse Kir2.1 channel inhibition, confirmation, selectivity assay for KCNK9 modulator project, cell-based, HEK293, thallium flux | shares compounds with KCNK9 block | Kir2.1 cells, FluxOR thallium flux fluorescence | inhibition, % at 10 µM | hit rate 4% among 4,900 | AID 492993, 2010;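 active = thallium signal drop more than 5 SD beyond the mean of the no-compound control wells, seen in both duplicate plates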;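 also: signal is fluorescence rise after thallium addition divided by baseline fluorescence; plate controls were assay buffer only for no effect and full block by chlorpromazine control for full effect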
HEK293 Tl ctr: thallium flux in non-induced HEK293 cells, confirmation, counter-screen for KCNK9 inhibitor project, cell-based, second counter screen, non-induced KCNK9-HEK293; AID 492997, 2010; hit rate 40% among 4,900; FluxOR thallium flux; shares compounds with KCNK9 block; inhibition, % at 10 µM;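 active = thallium signal drop beyond 5 SD of the untreated control mean, on both duplicate plates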;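 also: plate controls were buffer only IC0 wells for no effect and SID17386958 at its maximal inhibitory level for full effect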
Starred values were filed as active, the others as inactive.

`Cn1c(N)c(C(=O)CSc2nc(C3CC3)n(-c3ccccc3)n2)c(=O)[nH]c1=O` gave KCNK3 inh inactive.
For CCC1Nc2ncnc(N3CCCCC3)c2N(Cc2ccc(Br)cc2)C1=O (stereo not given) the results were Kir21 inh -2.6, KCNK3 inh inactive, KCNQ1 block inactive, hERG rescue -16, KCNQ1 act inactive, KCNK9 block -11*, KCNK9 inh conf 58%*, Kir21 sel inactive and HEK293 Tl ctr 30%*.
`CC(OC(=O)C1CCN(S(=O)(=O)c2ccc(F)cc2)CC1)C(=O)NC1CCCCC1C` (stereo not given) gave Kir21 inh 1.7, KCNK3 inh inactive, KCNQ1 block inactive, hERG rescue -10, KCNQ1 act inactive and KCNK9 block inactive.
O=[N+]([O-])c1cccc(-c2nc3ccccc3s/c2=N/O)c1 was read as Kir21 inh -0.62, KCNK3 inh inactive, KCNQ1 block inactive, hERG rescue -18, KCNQ1 act inactive, KCNK9 block -8.8*, KCNK9 inh conf 30%*, Kir21 sel inactive and HEK293 Tl ctr 38%*.
`CC(C)(C)C(=O)Nc1ccccc1N1CCN(c2ccc(F)cc2)CC1` gave Kir21 inh 0.65, KCNK3 inh inactive, KCNQ1 block inactive, hERG rescue -8, KCNQ1 act inactive and KCNK9 block inactive.
`CSCCC(NC(=O)c1ccccc1Cl)C(=O)N1CCCCC1` (stereo not given) gave KCNK3 inh inactive.
`Cc1c(C(=O)N(C)C2CCCCC2)sc2ncnc(N3CCN(c4ccccc4)CC3)c12` gave Kir21 inh 0.17, KCNK3 inh inactive, KCNQ1 block inactive, hERG rescue -8, KCNQ1 act inactive, KCNK9 block inactive, KCNK9 inh conf inactive, Kir21 sel inactive and HEK293 Tl ctr inactive.
Screening COc1ccc(-n2cccc2C=O)cc1 returned Kir21 inh 1.1, KCNK3 inh inactive, KCNQ1 block inactive, hERG rescue -9, KCNQ1 act inactive and KCNK9 block inactive.
For COc1ccc(CNC(=O)CSCc2cnn(-c3ccccc3)c2-n2cccc2)cc1 the results were Kir21 inh -4.9*, KCNK3 inh inactive, KCNQ1 block inactive, hERG rescue -16, KCNQ1 act inactive, KCNK9 block inactive, KCNK9 inh conf inactive, Kir21 sel inactive and HEK293 Tl ctr inactive.
CCN(CC(=O)Nc1c(F)cccc1F)C(=O)Cc1csc(-c2ccccc2)n1 was read as Kir21 inh -0.33, KCNK3 inh inactive, KCNQ1 block inactive, hERG rescue -14, KCNQ1 act inactive and KCNK9 block inactive.
For COc1ccc(CCNC(=O)CSCC(=O)Nc2cc(S(C)(=O)=O)ccc2Cl)cc1 the results were KCNK3 inh inactive.
`COc1ccc(C(=O)C2CCCN(C(=O)c3ccc4cc[nH]c4c3)C2)c(C)c1` (stereo not given) gave Kir21 inh -0.42, KCNK3 inh inactive, KCNQ1 block inactive, hERG rescue -21, KCNQ1 act inactive, KCNK9 block inactive, KCNK9 inh conf inactive, Kir21 sel inactive and HEK293 Tl ctr inactive.
`CC(C)c1ccc(S(=O)(=O)Nc2ccc(SC(F)F)cc2)cc1` gave Kir21 inh 0.07, KCNK3 inh inactive, KCNQ1 block inactive, hERG rescue -8, KCNQ1 act inactive and KCNK9 block inactive.
For CCOC(=O)c1c(C)[nH]c(C(=O)Cn2c(=O)c3c(ncn3CC)n(Cc3ccccc3)c2=O)c1C the results were Kir21 inh -1.7, KCNK3 inh inactive, KCNQ1 block inactive, hERG rescue -4, KCNQ1 act inactive, KCNK9 block inactive, KCNK9 inh conf inactive, Kir21 sel inactive and HEK293 Tl ctr inactive.
`CCCN(CCC)c1ccc(CC(=O)NC(C)Cc2ccccc2)cc1` (stereo not given) gave Kir21 inh -1.6, KCNK3 inh inactive, KCNQ1 block inactive, hERG rescue -6, KCNQ1 act inactive, KCNK9 block inactive, KCNK9 inh conf inactive, Kir21 sel inactive and HEK293 Tl ctr inactive.
O=[N+]([O-])c1ccc(-c2ccc(/C=N/Nc3nc(N4CCCCC4)nc(N4CCCCC4)n3)o2)cc1 was read as Kir21 inh 1.1, KCNK3 inh inactive, KCNQ1 block inactive, hERG rescue -7, KCNQ1 act inactive and KCNK9 block inactive.
O=C(N/N=C/c1cc2c3c(c1O)CCCN3CCC2)c1ccccc1O was read as Kir21 inh -1.3, KCNK3 inh -10*, KCNQ1 block 12*, hERG rescue -12, KCNQ1 act inactive, KCNK9 block -10*, KCNK9 inh conf 49%*, Kir21 sel inactive and HEK293 Tl ctr 55%*.
For CC(Cc1ccccc1)N1C(=O)c2cccc([N+](=O)[O-])c2C1=O (stereo not given) the results were Kir21 inh 2.1, KCNK3 inh inactive, KCNQ1 block inactive, hERG rescue -2, KCNQ1 act inactive and KCNK9 block inactive.
Screening CCOc1ncccc1C(=O)OCC(=O)Nc1cc(S(=O)(=O)N2CCOCC2)ccc1C returned Kir21 inh 1.1, KCNK3 inh inactive, KCNQ1 block inactive, hERG rescue -7, KCNQ1 act inactive and KCNK9 block inactive.

Screens: PubChem, Johns Hopkins Ion Channel Center
